Laboratory results reported in ChEMBL document CHEMBL1124232, “Synthesis and biological activities of 4-O-(difluoromethyl)-5-substituted-uracil nucleoside analogues” (J Med Chem, 1988).

Experiments:
Human alphaherpesvirus 1 [1] = assay: Ability to reduce plaque formation of herpes simplex virus type 1 (HSV-1) by 50% in human embryonic lung fibroblast (HELF) cell cultures; assay type: functional; settings: Human alphaherpesvirus 1, HELF; read-out: ID50 (the source's name)
Method in brief: (§1)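 HELF confluent monolayers infected 1 h at 37 °C (about 50–100 plaques per bottle) with HSV-1 clinical isolate strain 77 or TK-deficient HSV-1 B 2006. Then 0.5% w/v methocel overlay with 10% fetal calf serum plus compound, 3 days at 37 °C. Neutral red staining; ID50 in µmol/L read graphically as 50% plaque-number reduction.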

[2] = Minimum concentration not causing a microscopically detectable cytotoxic alteration of normal human embryonic lung fibroblast (HELF) morphology
Method in brief: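 Semiconfluent HELF monolayers, 24 h post-seeding, exposed 3 days at 37 °C to compound up to 1 mmol/L. Microscopic comparison with untreated controls; toxicity signs were cell detachment, monolayer destruction, or cells remaining semiconfluent. Value is the lowest concentration showing no detectable morphological alteration.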

Human alphaherpesvirus 2 = assay: Ability to reduce plaque formation of herpes simplex virus type 2 (HSV-2) by 50% in human embryonic lung fibroblast (HELF) cell cultures; assay type: functional; settings: Human alphaherpesvirus 2, HELF; read-out: ID50 (the source's name)
Method in brief: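 Clinical isolate HSV-2 strain 74 adsorbed 1 h at 37 °C onto confluent HELF monolayers, aiming at 50–100 plaques per bottle. Compound added in methocel (0.5% w/v) overlay containing 10% FCS; 2 days at 37 °C. Plaques visualised with neutral red. ID50 in µmol/L determined graphically as the concentration halving plaque counts.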

[3] = Inhibitory dose for HELF cell proliferation during 3-day treatment period; assay type: functional; settings: Homo sapiens, 72 h, read-out: ID50 (the source's name)
Human alphaherpesvirus 1 [4] = assay: Ability to reduce plaque formation of TK deficient herpes simplex virus type 1(HSV-1) by 50% in human embryonic lung fibroblast (HELF) cell cultures; assay type: functional; settings: Human alphaherpesvirus 1, HELF; read-out: ID50 (the source's name); method in brief: as §1
Human betaherpesvirus 5 = assay: Ability to reduce plaque formation of human cytomegalovirus (HCMV) by 50% in human embryonic lung fibroblast (HELF) cell cultures; assay type: functional; settings: Human betaherpesvirus 5, HELF; read-out: ID50 (the source's name)
Method in brief: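 Plaque reduction in HELF cells with laboratory HCMV strain Davis, plaques scored 8–12 days post-infection. ID50 is the concentration cutting plaque formation by 50%.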

Human alphaherpesvirus 3 = assay: Ability to reduce plaque formation of varicella zoster virus (VZV) by 50% in human embryonic lung fibroblast (HELF) cell cultures; assay type: functional; settings: Human alphaherpesvirus 3, HELF; read-out: ID50 (the source's name)
Method in brief: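 Fresh clinical VZV isolate, strain 3/S.H., in HELF cells. Plaques counted 5–6 days post-infection. ID50 is the concentration reducing plaque formation by 50%.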

SMILES	IC50 (Human alphaherpesvirus 1 [1]) [µM]	Toxicity [2] [µM]	IC50 (Human alphaherpesvirus 2) [µM]	IC50 [3] [µM]	IC50 (Human alphaherpesvirus 1 [4]) [µM]	IC50 (Human betaherpesvirus 5) [µM]	IC50 (Human alphaherpesvirus 3) [µM]
O=c1[nH]c(=O)n([C@H]2C[C@H](O)[C@@H](CO)O2)cc1Br [BROXURIDINE]	0.8	> 1000	1.4				
O=c1[nH]c(=O)n(C2O[C@H](CO)[C@@H](O)[C@@H]2O)cc1I (some centres not stated)	51	> 500	70				
O=c1[nH]c(=O)n([C@@H]2O[C@H](CO)[C@@H](O)[C@@H]2O)cc1Br	1.35	> 1000	7.9				
Nc1nc2c(ncn2COCCO)c(=O)[nH]1 [ACYCLOVIR]	0.48		1.6	360			
Cc1cn(C2O[C@H](CO)[C@@H](O)[C@@H]2O)c(=O)nc1OC(F)F (some centres not stated)	0.8	> 1000	3		> 500	> 500	1
Cc1cn([C@H]2C[C@H](O)[C@@H](CO)O2)c(=O)nc1OC(F)F	> 1000	> 1000	> 1000				
O=c1nc(OC(F)F)ccn1[C@@H]1O[C@H](CO)[C@@H](O)[C@H]1O	> 1000	> 1000	> 1000				
O=c1nc(OC(F)F)c(Br)cn1[C@@H]1O[C@H](CO)[C@@H](O)[C@H]1O	> 250	> 250	> 250				
CCc1cn([C@H]2C[C@H](O)[C@@H](CO)O2)c(=O)nc1OC(F)F	> 1000	> 1000	> 1000				
O=c1nc(OC(F)F)c(/C=C/Br)cn1C1O[C@H](CO)[C@@H](O)[C@@H]1O (some centres not stated)	1.1	> 500	> 500				
O=c1[nH]c(=O)n([C@H]2C[C@H](O)[C@@H](CO)O2)cc1/C=C/Br [BRIVUDINE]	0.05		27	170			
O=c1nc(OC(F)F)ccn1[C@@H]1O[C@H](CO)[C@@H](O)[C@@H]1O	430	> 1000	> 1000				
O=c1[nH]c(=O)n([C@@H]2O[C@H](CO)[C@@H](O)[C@H]2O)cc1/C=C/Br	0.115		49	> 1000			
O=c1nc(OC(F)F)c(Br)cn1[C@H]1C[C@H](O)[C@@H](CO)O1	130	> 500	> 500				
CCc1cn(C2O[C@H](CO)[C@@H](O)[C@@H]2O)c(=O)nc1OC(F)F (some centres not stated)	27	> 500	210				
CCc1cn([C@H]2C[C@H](O)[C@@H](CO)O2)c(=O)[nH]c1=O [EDOXUDINE]	10	> 1000	14.5				
O=c1nc(OC(F)F)c(Br)cn1[C@@H]1O[C@H](CO)[C@@H](O)[C@@H]1O	3.6	> 1000	17.6				
O=c1nc(OC(F)F)c(I)cn1[C@@H]1O[C@H](CO)[C@@H](O)[C@@H]1O	29	> 1000	82				
O=c1nc(OC(F)F)c(F)cn1[C@@H]1O[C@H](CO)[C@@H](O)[C@H]1O	500	> 500	> 500				
Cc1cn([C@@H]2O[C@H](CO)[C@@H](O)[C@@H]2O)c(=O)[nH]c1=O	0.64	> 1000	1.65		> 500	> 500	0.53
O=c1nc(OC(F)F)c(I)cn1[C@@H]1O[C@H](CO)[C@@H](O)[C@H]1O	> 500	> 500	> 500				
O=c1nc(OC(F)F)c(F)cn1[C@@H]1O[C@H](CO)[C@@H](O)[C@@H]1O	110	> 500	300				
